Molecules are shown by their SMILES. ≈ marks a conversion by molar mass, not a printed value. Calls of active or inactive are those of the source. The rule behind the calls is not given here.

As a reminder, the MIC80 is an inhibitory concentration at the 80% level, which refers to growth in some studies and to a panel of isolates in others.

For one assay, the system named is Nakaseomyces glabratus. Kind of assay: Antifungal activity against Candida glabrata ATCC 48435 after 48 to 72 hrs by broth microdilution method. It is filed as functional. The essentials:
(§1)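 Broth microdilution per NCCLS. Organisms were subcultured on Sabouraud agar. Inoculum was 5–7 colonies from YM agar in sterile water, adjusted to 0.5 McFarland at 530 nm (1–5×10⁶ cells/mL stock), held 30 min at RT, then diluted 1:50 in HEPES-buffered RPMI 1640. DMSO stocks were twofold-diluted, with final DMSO ≤1%. Plates ran 48–72 h at 35 °C, humid. MIC is the lowest concentration giving ≥80% growth reduction vs drug-free wells, scored visually. Fluconazole or amphotericin B ran as drug control.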
On the technique in general: Dilution methods test growth across graded concentrations, often in twofold steps.

In the next assay the test system is Candida albicans. Nature of the assay: Antifungal activity against Candida albicans ATCC 10231 after 48 to 72 hrs by broth microdilution method. Type of assay: functional. In a few lines:
as §1

Consider `CN1C(=O)C(=C/C=C/c2ccccc2)C(=O)N(C)C1=O`, for which the MIC80 in the assay on Nakaseomyces glabratus turned out to be 125 µg/mL (≈ 462 µM); against Candida albicans it was 62 µg/mL (≈ 229 µM).
In the case of `C/C(=N\c1ccccc1)C1C(=O)N(C)C(=O)N(C)C1=O`, the MIC80 result in the assay on Nakaseomyces glabratus and in the assay with Candida albicans was “inactive” throughout.
With `CN1C(=O)C(/C=N/c2ccc(O)cc2)C(=O)N(C)C1=O`, the MIC80 entry in the assay on Nakaseomyces glabratus and in the assay with Candida albicans was “inactive” throughout.
On to `COc1ccc(C=C2C(=O)N(C)C(=O)N(C)C2=O)cc1`, for which the MIC80 entry in the assay with Nakaseomyces glabratus and with Candida albicans was “inactive” throughout.
Take `COc1ccc(/N=C/C2C(=O)NC(=O)NC2=O)cc1`: the MIC80 result in the assay with Nakaseomyces glabratus and with Candida albicans was “inactive” in each case.
In the case of `C/C(=N\NC(=O)c1ccccc1)C1C(=O)N(C)C(=O)N(C)C1=O`, the MIC80 result in the assay with Nakaseomyces glabratus and in the assay with Candida albicans was “inactive” throughout.
As to `CN1C(=O)C(/C=N/c2ccc([N+](=O)[O-])cc2)C(=O)N(C)C1=O`, the MIC80 entry with Nakaseomyces glabratus and in the assay on Candida albicans was “inactive” in each case.
For the molecule `CN1C(=O)C(/C=N/NS(=O)(=O)c2ccccc2)C(=O)N(C)C1=O`, the MIC80 result with Nakaseomyces glabratus and in the assay with Candida albicans was “inactive” in each case.
As to `O=C1NC(=O)C(/C(=N/Nc2ccc([N+](=O)[O-])cc2[N+](=O)[O-])c2ccccc2)C(=O)N1`, the MIC80 result in the assay with Nakaseomyces glabratus and in the assay with Candida albicans was “inactive” throughout.
As for `CN1C(=O)C(/C=N/NC(=O)c2ccccc2)C(=O)N(C)C1=O`, the MIC80 result in the assay on Nakaseomyces glabratus and with Candida albicans was “inactive” each time.
Regarding `C/C(=N\Nc1ccc([N+](=O)[O-])cc1[N+](=O)[O-])C1C(=O)N(C)C(=O)N(C)C1=O`, the MIC80 result with Nakaseomyces glabratus and with Candida albicans was “inactive” throughout.
On to `O=C1NC(=O)C(/C=N/NC(=O)c2ccccc2)C(=O)N1`, for which the MIC80 result with Nakaseomyces glabratus and in the assay with Candida albicans was “inactive” in each case.
Regarding `CN1C(=O)C(/C=N/c2ccccn2)C(=O)N(C)C1=O`, the MIC80 entry with Nakaseomyces glabratus and with Candida albicans was “inactive” in each case.
On to `C/C(=N\NC(=O)c1ccc([N+](=O)[O-])cc1)C1C(=O)NC(=O)NC1=O`, for which the MIC80 in the assay with Nakaseomyces glabratus was 125 µg/mL (≈ 375 µM). Further, the MIC80 result in the assay on Candida albicans is “inactive”.
The like results for `O=C1NC(=O)N(c2ccccc2)C(=O)C1/C(=N/Nc1ccc([N+](=O)[O-])cc1[N+](=O)[O-])c1ccccc1` (stereo not given) were, in that order, “inactive” and “inactive”.
The matching figures for `CCCCN1C(=O)NC(=O)C(/C(=N/Nc2ccc([N+](=O)[O-])cc2[N+](=O)[O-])c2ccccc2)C1=O` (stereo not given): “inactive” and “inactive”.
The matching figures for `O=C1NC(=O)C(/C=N/n2cnnc2)C(=O)N1`: “inactive” and “inactive”.
For the molecule `CN1C(=O)C(/C=N/n2cnnc2)C(=O)N(C)C1=O`, the MIC80 result in the assay with Nakaseomyces glabratus and in the assay on Candida albicans was “inactive” each time.
Take `O=C1NC(=O)C(/C=N/Nc2ccc([N+](=O)[O-])cc2[N+](=O)[O-])C(=O)N1`: in the assay with Nakaseomyces glabratus, the MIC80 turned out to be 125 µg/mL (≈ 372 µM). In addition, the MIC80 entry in the assay with Candida albicans was “inactive”.
The matching figures for `COC(=O)N/N=C(\C)C1C(=O)NC(=O)NC1=O`: “inactive” and “inactive”.
The like results for `O=C1NC(=O)C(/C=N/NS(=O)(=O)c2ccccc2)C(=O)N1` were, in that order, “inactive” and “inactive”.
The matching figures for `CN(C)c1ccc(C=C2C(=O)NC(=O)NC2=O)cc1`: “inactive” and 62 µg/mL (≈ 239 µM).
On to `CN1C(=O)C(/C=N/c2ccc(-c3ccccc3)cc2)C(=O)N(C)C1=O`, for which the MIC80 result in the assay on Nakaseomyces glabratus and in the assay on Candida albicans was “inactive” throughout.
`C/C(=N\c1ccccc1)C1C(=O)NC(=O)NC1=O`: the MIC80 entry in the assay on Nakaseomyces glabratus and in the assay on Candida albicans was “inactive” in each case.
In the case of `O=C1NC(=O)C(/C=N/C2N=NN=N2)C(=O)N1`, the MIC80 entry in the assay on Nakaseomyces glabratus and in the assay with Candida albicans was “inactive” each time.
Take `CN1C(=O)C(=Cc2ccc(N(C)C)cc2)C(=O)N(C)C1=O`: the MIC80 entry in the assay on Nakaseomyces glabratus and in the assay on Candida albicans was “inactive” in each case.
`C/C(=N\c1ccc(O)cc1)C1C(=O)N(C)C(=O)N(C)C1=O`: the MIC80 entry with Nakaseomyces glabratus and in the assay with Candida albicans was “inactive” throughout.
In the case of `CN1C(=O)C(/C=N/N)C(=O)N(C)C1=O`, the MIC80 against Nakaseomyces glabratus worked out at 16 µg/mL (≈ 80.7 µM); against Candida albicans it was 125 µg/mL (≈ 631 µM).
On to `CN1C(=O)C(/C=N/c2nnc[nH]2)C(=O)N(C)C1=O`, for which the MIC80 result in the assay with Nakaseomyces glabratus and in the assay on Candida albicans was “inactive” in each case.
Turning to `O=C1NC(=O)C(/C=N/c2ccc(-c3ccccc3)cc2)C(=O)N1`, the MIC80 entry in the assay on Nakaseomyces glabratus and in the assay with Candida albicans was “inactive” each time.
Take `O=C1NC(=O)C(/C=N/c2cccc(O)c2)C(=O)N1`: the MIC80 result in the assay on Nakaseomyces glabratus and in the assay on Candida albicans was “inactive” in each case.
With `N/N=C/C1C(=O)NC(=O)NC1=O`, the MIC80 is 16 µg/mL (≈ 94 µM) against Nakaseomyces glabratus and 125 µg/mL (≈ 735 µM) against Candida albicans.
The like results for `COC(=O)N/N=C/C1C(=O)N(C)C(=O)N(C)C1=O` were, in that order, “inactive” and “inactive”.
As to `O=C1NC(=O)C(=Cc2ccc(O)cc2)C(=O)N1`, the MIC80 result in the assay on Nakaseomyces glabratus and with Candida albicans was “inactive” in each case.
With `O=C1NC(=O)C(/C=N/c2ccccn2)C(=O)N1`, the MIC80 entry in the assay on Nakaseomyces glabratus and with Candida albicans was “inactive” throughout.
On to `C/C(=N\NS(=O)(=O)c1ccccc1)C1C(=O)N(C)C(=O)N(C)C1=O`, for which the MIC80 entry in the assay on Nakaseomyces glabratus and in the assay with Candida albicans was “inactive” each time.
Regarding `Cc1ccc(S(=O)(=O)N/N=C/C2C(=O)N(C)C(=O)N(C)C2=O)cc1`, the MIC80 result in the assay with Nakaseomyces glabratus and with Candida albicans was “inactive” in each case.
For `CN1C(=O)C(/C(=N/Nc2ccc(C(=O)O)cc2)c2ccccc2)C(=O)N(C)C1=O`, the MIC80 entry with Nakaseomyces glabratus and in the assay with Candida albicans was “inactive” in each case.
As for `COc1ccc(/C(=N\CCCCCC(=O)O)C2C(=O)NC(=O)NC2=O)cc1`, the MIC80 result with Nakaseomyces glabratus and with Candida albicans was “inactive” in each case.
In the case of `O=C1NC(=O)C(/C=N/c2ccncc2)C(=O)N1`, the MIC80 result in the assay with Nakaseomyces glabratus and with Candida albicans was “inactive” throughout.
For `COc1ccc(/N=C(\C)C2C(=O)NC(=O)NC2=O)cc1`, the MIC80 result with Nakaseomyces glabratus and in the assay on Candida albicans was “inactive” throughout.
On to `O=C1NC(=O)C(/C=N/c2ccc(O)cc2)C(=O)N1`, for which the MIC80 result in the assay with Nakaseomyces glabratus and with Candida albicans was “inactive” in each case.
For `C/C(=N\Nc1ccc([N+](=O)[O-])cc1)C1C(=O)NC(=O)N(c2ccccc2)C1=O` (stereo not given), the MIC80 in the assay with Nakaseomyces glabratus worked out at 16 µg/mL (≈ 42 µM); against Candida albicans, 31.5 µg/mL (≈ 82.6 µM).
The like results for `C/C(=N\NS(=O)(=O)c1ccccc1)C1C(=O)NC(=O)NC1=O` were, in that order, “inactive” and “inactive”.
In the case of `CN1C(=O)C(/C=N/c2ccccc2)C(=O)N(C)C1=O`, the MIC80 entry in the assay with Nakaseomyces glabratus and in the assay on Candida albicans was “inactive” throughout.
Regarding `O=C1NC(=O)C(=C/C=C/c2ccccc2)C(=O)N1`, the MIC80 entry with Nakaseomyces glabratus was “inactive”. In addition, the MIC80 against Candida albicans was 62 µg/mL (≈ 256 µM).
As to `COc1ccc(C(=O)N/N=C(\C)C2C(=O)NC(=O)NC2=O)cc1`, the MIC80 entry with Nakaseomyces glabratus and with Candida albicans was “inactive” throughout.
Take `COC(=O)N/N=C(\c1ccc(O)cc1)C1C(=O)N(C)C(=O)N(C)C1=O`: the MIC80 entry with Nakaseomyces glabratus and with Candida albicans was “inactive” each time.
In the case of `O=C1NC(=O)C(=Cc2ccc3ccccc3c2)C(=O)N1`, the MIC80 entry in the assay on Nakaseomyces glabratus was “inactive”. The molecule further came in with an MIC80 in the assay on Candida albicans of 125 µg/mL (≈ 469 µM).
The matching figures for `COc1ccc(C(=O)N/N=C(\C)C2C(=O)N(C)C(=O)N(C)C2=O)cc1`: “inactive” and “inactive”.
The like results for `CN1C(=O)C(=Cc2ccc(O)cc2O)C(=O)N(C)C1=O` were, in that order, 2 µg/mL (≈ 7.24 µM) and “inactive”.
The matching figures for `CN/N=C/C1C(=O)NC(=O)NC1=O`: “inactive” and “inactive”.
Turning to `C/C(=N\N)C1C(=O)NC(=O)NC1=O`, the MIC80 entry with Nakaseomyces glabratus and in the assay with Candida albicans was “inactive” each time.
On to `CN1C(=O)C(/C(=N/Nc2ccc([N+](=O)[O-])cc2[N+](=O)[O-])c2ccc(O)cc2)C(=O)N(C)C1=O`, for which the MIC80 entry with Nakaseomyces glabratus and with Candida albicans was “inactive” throughout.
The molecule `O=C1NC(=O)C(=Cc2ccccc2O)C(=O)N1` returned an MIC80 against Nakaseomyces glabratus of 8 µg/mL (≈ 34.5 µM). Also, the MIC80 result with Candida albicans was “inactive”.
The matching figures for `C/C(=N\c1ccncc1)C1C(=O)N(C)C(=O)N(C)C1=O`: “inactive” and “inactive”.
For `CN1C(=O)C(/C=N/c2ccncc2)C(=O)N(C)C1=O`, the MIC80 entry in the assay on Nakaseomyces glabratus and in the assay on Candida albicans was “inactive” throughout.
Consider `C/C(=N\NC(=O)c1ccccc1)C1C(=O)NC(=O)NC1=O`, for which the MIC80 entry with Nakaseomyces glabratus and in the assay on Candida albicans was “inactive” throughout.
For the molecule `O=C1NC(=O)C(=Cc2ccco2)C(=O)N1`, the MIC80 result in the assay on Nakaseomyces glabratus and with Candida albicans was “inactive” each time.
For `C/C(=N\CCCCCC(=O)O)C1C(=O)NC(=O)NC1=O`, the MIC80 result in the assay on Nakaseomyces glabratus and with Candida albicans was “inactive” throughout.
`CN1C(=O)C(=Cc2ccc(O)cc2)C(=O)N(C)C1=O`: the MIC80 result in the assay on Nakaseomyces glabratus and with Candida albicans was “inactive” in each case.
As to `O=C1NC(=O)C(/C=N/c2ccc([N+](=O)[O-])cc2)C(=O)N1`, the MIC80 result in the assay on Nakaseomyces glabratus and with Candida albicans was “inactive” in each case.
Turning to `COC(=O)N/N=C/C1C(=O)NC(=O)NC1=O`, the MIC80 result in the assay with Nakaseomyces glabratus and in the assay with Candida albicans was “inactive” each time.
Take `O=C1NC(=O)C(/C=N/c2ccccc2)C(=O)N1`: the MIC80 result with Nakaseomyces glabratus and in the assay on Candida albicans was “inactive” throughout.
With `O=C1NC(=O)C(/C=N/c2nnc[nH]2)C(=O)N1`, the MIC80 result in the assay on Nakaseomyces glabratus and in the assay on Candida albicans was “inactive” throughout.

These data come from ChEMBL document CHEMBL3102843, “Synthesis and antifungal activity of substituted 2,4,6-pyrimidinetrione carbaldehyde hydrazones” (Bioorg Med Chem, 2014).
